In ChEMBL document CHEMBL4819034, “Tricyclic-Carbocyclic RORγt Inverse Agonists-Discovery of BMS-986313” (J Med Chem, 2021):

What was measured:
[1] = Metabolic stability in human liver microsomes assessed as parent compound remaining; type: ADME, Microsome
How it was run: (§1)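 Test compound at 0.5 μM initial concentration incubated with human, mouse or rat liver microsomes (protein 1 mg/mL). Metabolic stability reported as percent of parent compound remaining after incubation.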

[2] = Metabolic stability in rat liver microsomes assessed as parent compound remaining; type: ADME, Microsome; how it was run: as §1
[3] = Half life in cynomolgus monkey liver microsomes; type: ADME, Macaca fascicularis, Microsome
How it was run: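 Liver microsome half-life (min) measured in human, mouse, rat, dog and cyno liver microsomes.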

[4] = target: T1, Nuclear receptor ROR-alpha (Homo sapiens, UniProt P35398); assay: Inverse agonist activity at Gal4-fused RORalpha (unknown origin)
T1 sequence (P35398 whole entry): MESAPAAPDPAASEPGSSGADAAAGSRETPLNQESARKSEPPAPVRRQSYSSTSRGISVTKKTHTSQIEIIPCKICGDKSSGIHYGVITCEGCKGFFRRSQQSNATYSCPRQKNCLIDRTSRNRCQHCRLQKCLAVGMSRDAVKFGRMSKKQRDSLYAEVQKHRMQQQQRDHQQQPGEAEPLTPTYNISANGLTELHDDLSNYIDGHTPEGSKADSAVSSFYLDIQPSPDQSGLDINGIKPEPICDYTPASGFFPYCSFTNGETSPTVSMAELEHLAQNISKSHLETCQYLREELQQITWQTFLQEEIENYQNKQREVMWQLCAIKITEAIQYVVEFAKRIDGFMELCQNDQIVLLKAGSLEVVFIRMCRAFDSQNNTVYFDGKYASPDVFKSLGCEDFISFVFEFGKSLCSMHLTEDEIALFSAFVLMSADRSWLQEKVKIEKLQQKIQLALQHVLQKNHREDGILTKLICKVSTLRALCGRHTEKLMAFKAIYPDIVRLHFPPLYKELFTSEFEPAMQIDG

[5] = target: T2, Nuclear receptor ROR-beta (Homo sapiens, UniProt Q92753); assay: Inverse agonist activity at Gal4-fused RORbeta (unknown origin)
T2 sequence (Q92753 whole entry): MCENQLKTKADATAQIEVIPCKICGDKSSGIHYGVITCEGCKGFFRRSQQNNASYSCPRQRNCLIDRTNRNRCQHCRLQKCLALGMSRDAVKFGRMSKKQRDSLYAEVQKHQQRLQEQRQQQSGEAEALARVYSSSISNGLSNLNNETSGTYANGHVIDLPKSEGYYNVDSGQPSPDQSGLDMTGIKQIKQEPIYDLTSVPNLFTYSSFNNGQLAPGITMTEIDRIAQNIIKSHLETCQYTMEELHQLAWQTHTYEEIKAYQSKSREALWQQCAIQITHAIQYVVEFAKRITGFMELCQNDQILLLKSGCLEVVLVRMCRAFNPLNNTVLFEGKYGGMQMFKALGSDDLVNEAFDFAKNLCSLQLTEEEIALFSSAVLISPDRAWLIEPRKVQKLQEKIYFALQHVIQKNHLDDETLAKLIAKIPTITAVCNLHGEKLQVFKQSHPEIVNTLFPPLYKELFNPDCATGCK

[6] = target: T3, Oxysterols receptor LXR-beta (Homo sapiens, UniProt P55055); assay: Inverse agonist activity at LXRbeta (unknown origin)
T3 sequence (P55055 whole entry): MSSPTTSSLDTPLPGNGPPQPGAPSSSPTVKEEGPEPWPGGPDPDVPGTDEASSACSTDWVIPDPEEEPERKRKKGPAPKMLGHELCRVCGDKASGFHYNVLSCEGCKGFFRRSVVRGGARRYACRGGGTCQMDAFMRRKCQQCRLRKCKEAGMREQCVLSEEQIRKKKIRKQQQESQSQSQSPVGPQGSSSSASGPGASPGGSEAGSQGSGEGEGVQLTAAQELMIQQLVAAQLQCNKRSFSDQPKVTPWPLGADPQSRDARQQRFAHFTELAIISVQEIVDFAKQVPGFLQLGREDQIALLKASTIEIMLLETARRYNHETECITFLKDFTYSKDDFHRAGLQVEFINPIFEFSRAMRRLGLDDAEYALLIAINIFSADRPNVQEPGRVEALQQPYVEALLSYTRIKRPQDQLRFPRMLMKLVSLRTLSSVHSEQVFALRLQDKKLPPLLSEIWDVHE

Cytochrome P450 3A4 = Cytochrome P450 3A4 (Homo sapiens, UniProt P08684); assay: Inhibition of CYP3A4 (unknown origin); type: ADME
Cytochrome P450 3A4, sequence (P08684 whole entry): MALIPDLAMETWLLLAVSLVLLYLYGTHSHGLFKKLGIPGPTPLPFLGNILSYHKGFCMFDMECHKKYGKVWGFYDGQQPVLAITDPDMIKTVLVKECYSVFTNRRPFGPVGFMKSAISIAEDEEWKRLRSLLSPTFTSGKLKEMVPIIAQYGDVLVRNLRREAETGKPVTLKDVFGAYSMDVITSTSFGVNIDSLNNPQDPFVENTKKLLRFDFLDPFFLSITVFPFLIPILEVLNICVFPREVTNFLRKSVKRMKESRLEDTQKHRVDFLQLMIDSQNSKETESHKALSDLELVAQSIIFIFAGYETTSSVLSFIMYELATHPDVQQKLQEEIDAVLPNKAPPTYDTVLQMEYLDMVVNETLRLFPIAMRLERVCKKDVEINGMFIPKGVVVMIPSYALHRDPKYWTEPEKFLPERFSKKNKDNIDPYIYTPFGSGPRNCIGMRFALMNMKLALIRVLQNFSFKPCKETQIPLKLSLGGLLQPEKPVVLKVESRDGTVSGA

Cytochrome P450 2C8 = target: T4, Cytochrome P450 2C8 (Homo sapiens, UniProt P10632); assay: Inhibition of CYP2C8 (unknown origin); type: ADME
T4 sequence (P10632 whole entry): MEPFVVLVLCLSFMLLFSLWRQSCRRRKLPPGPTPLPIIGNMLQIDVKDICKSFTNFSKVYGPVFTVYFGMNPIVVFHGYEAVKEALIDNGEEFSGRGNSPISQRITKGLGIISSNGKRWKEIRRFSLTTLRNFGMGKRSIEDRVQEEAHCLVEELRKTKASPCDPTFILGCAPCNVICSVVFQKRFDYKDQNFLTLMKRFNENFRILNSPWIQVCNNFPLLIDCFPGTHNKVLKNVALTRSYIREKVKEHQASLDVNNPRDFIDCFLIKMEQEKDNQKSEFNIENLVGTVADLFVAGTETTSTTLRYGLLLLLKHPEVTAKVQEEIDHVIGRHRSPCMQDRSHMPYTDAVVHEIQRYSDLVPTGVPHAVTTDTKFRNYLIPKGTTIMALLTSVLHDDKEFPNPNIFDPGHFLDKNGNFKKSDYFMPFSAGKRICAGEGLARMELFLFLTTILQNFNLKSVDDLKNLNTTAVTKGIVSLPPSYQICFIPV

[7] = AUC (0 to 24 hrs) in cynomolgus monkey at 2 mg/kg, po; type: ADME, organism-based, Macaca fascicularis; set-up: time < 24 hr, route oral, dose 2 mg/kg; settings: in vivo
Mus musculus [8] = assay: Protection against imiquimod-induced C57BL/6 mouse model of psoriasis assessed as reduction in IL-17A mRNA levels at 5 mg/kg, po BID for 7 days by RT-PCR analysis relative to control; type: functional; set-up: scale not given: the % may be the effect or the level left; settings: time 7 day
Mus musculus [9] = assay: Protection against imiquimod-induced C57BL/6 mouse model of psoriasis assessed as reduction in IL-17F mRNA levels at 20 mg/kg, po BID for 7 days by RT-PCR analysis relative to control; type: functional; set-up: scale not given: the % may be the effect or the level left; settings: time 7 day
Mus musculus [10] = assay: Protection against recombinant human IL23-induced acanthosis C57BL/6 mouse model assessed as reduction in IL-17A mRNA levels at 3 mg/kg, po BID BID for 10 days by qRT-PCR analysis relative to control; type: functional; set-up: scale not given: the % may be the effect or the level left; settings: time 10 day
How it was run: (§2)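 In the IL-23 ear-injection model in C57BL/6 mice with BID oral dosing, ear tissue was collected from all animals at study end on day 10. IL-17A and IL-17F mRNA expression was quantified by qPCR and compared with the placebo arm.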

Mus musculus [11] = assay: Protection against recombinant human IL23-induced acanthosis C57BL/6 mouse model assessed as reduction in IL-17A mRNA levels at 6 mg/kg, po BID BID for 10 days by qRT-PCR analysis relative to control; type: functional; set-up: scale not given: the % may be the effect or the level left; settings: time 10 day; how it was run: as §2
Mus musculus [12] = assay: Protection against recombinant human IL23-induced acanthosis C57BL/6 mouse model assessed as reduction in IL-17F mRNA levels at 6 mg/kg, po BID BID for 10 days by qRT-PCR analysis relative to control; type: functional; set-up: scale not given: the % may be the effect or the level left; settings: time 10 day; how it was run: as §2

Stabilty [1]: 100% | Stabilty [2]: 100% | half-life [3]: 2 h | EC50 [4]: > 10 µM | EC50 [5]: > 10 µM | EC50 [6]: > 5 µM | IC50 (Cytochrome P450 3A4): 11 µM | IC50 (Cytochrome P450 2C8): 12 µM | AUC(0-t) at 24 h [7]: 18 µM·h
Structure (SMILES): CC(C)(O)C(=O)N[C@@H]1CC[C@@]2(S(=O)(=O)c3ccc(F)cc3)c3ccc(C(F)(C(F)(F)F)C(F)(F)F)cc3CC[C@@H]12
Activity (Mus musculus [8]): 75.9% | Activity (Mus musculus [9]): 97.9% | Activity (Mus musculus [10]): 2.7% | Activity (Mus musculus [11]): 64.9% | Activity (Mus musculus [12]): 87.3%
